Assay results as given in ChEMBL document CHEMBL1145773, “Design, synthesis, SAR, and molecular modeling studies of acylthiocarbamates: a novel series of potent non-nucleoside HIV-1 reverse transcriptase inhibitors structurally related to phenethylthiazolylthiourea derivatives” (J Med Chem, 2003).
pEC50, pIC50: −log10 of the molar value.

Assays:
MT4 = experiment: Selectivity index which is the ratio of CC50 and EC50 was determined; type: functional, Homo sapiens
Outline: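 MT-4 cells (1 × 10^4/well) were seeded with or without serial compound dilutions, then infected with HIV-1 IIIB at enough CCID50 for complete cytopathogenicity by day 4. Cultures were incubated at 37 °C and viability was read by MTT. […] Cytotoxicity was run in parallel on mock-infected cells, and SI = CC50/EC50. Data are means of three separate experiments.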

MT-4 (Homo sapiens) = experiment: Concentration required to reduce the viability of mock-infected MT-4 cells by 50% was determined by MTT method; settings: MT4
[1] = tested on: Human immunodeficiency virus 1; experiment: Anti HIV-1 activity of selected N-acylthiocarbamates against Y181C resistant mutant; type: functional, organism-based
Outline: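 Acutely infected MT-4 cells (1 × 10⁴ cells/well) incubated at 37 °C with serial compound dilutions (DMSO stock, diluted in medium) and Y181C mutant virus (NIH N119; titer 1.3 × 10⁶ CCID₅₀/mL) dosed to cause full cytopathogenicity by day 4. Viability read by MTT; EC₅₀ = concentration giving 50% protection from virus-induced cytopathogenicity.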

[2] = tested on: Human immunodeficiency virus 1; experiment: Concentration required to reduce the amount of p24 by 90% in HIV-1 infected C8166 cultures; type: functional, organism-based; settings: Human immunodeficiency virus 1, C8166
Outline: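 C8166 cells (1 × 10^4/well) were infected with wt HIV-1 in the presence of graded compound concentrations, with DMSO stocks diluted in culture medium. After incubation at 37 °C, p24 antigen was measured by immunoenzymatic kit. EC90 is the concentration lowering p24 by 90%.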

[3] = biological target: Human immunodeficiency virus type 1 reverse transcriptase (Human immunodeficiency virus 1, UniProt Q72547); experiment: Activity of selected HIV-1 N-acylthiocarbamates in enzyme assay against Virion-Associated reverse transcriptase
Outline: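 Virion-associated RT from stock virus disrupted with 0.5% NP-40. Incubation 60 min at 37 °C, then acid-insoluble radioactivity counted on glass fiber filters.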

Row | SMILES | SI (MT4) | CC50 (MT-4 (Homo sapiens)) [µM] | pEC50 [1] | EC90 [2] [µM] | pIC50 [3]
1 | O=C(COc1ccccc1)N(C(=S)OCCOc1ccccc1)c1ccccc1 | 17.1 | 103 |  |  | 
2 | CC(COc1ccccc1)OC(=S)N(C(=O)c1cccc([N+](=O)[O-])c1)c1ccccc1 (centres undefined) | >55.5 | > 200 |  |  | 
3 | CCCOC(=O)N(C(=S)OC(C)COc1ccccc1)c1ccccc1 (centres undefined) | >1.5 | > 200 |  |  | 
4 | O=C(c1cccs1)N(C(=S)OCCOc1ccccc1)c1ccccc1 | 14.5 | 125 |  |  | 
5 | O=C(c1ccco1)N(C(=S)OCCOc1ccccc1)c1ccccc1 | 9.7 | 82 |  |  | 
6 | O=C1c2ccccc2C(=O)N1CCOC(=S)N(C(=O)c1cccs1)c1cccc(Cl)c1 | >17 | > 100 |  |  | 
7 | CCN(CC)c1ccc(N(C(=O)c2cccs2)C(=S)OCCN2C(=O)c3ccccc3C2=O)cc1 | 9 | > 100 |  |  | 
8 | Cc1cccc(N(C(=O)c2cccs2)C(=S)OCCN2C(=O)c3ccccc3C2=O)c1 | >10 | > 100 |  |  | 
9 | CC(COc1ccccc1)OC(=S)N(C(=O)c1cccs1)c1ccccc1 (centres undefined) | >100 | > 200 |  |  | 
10 | CCc1ccc(N(C(=O)c2ccco2)C(=S)OCCN2C(=O)c3ccccc3C2=O)cc1 | >3333 | > 100 |  |  | 
11 | CC(COc1ccccc1)OC(=S)N(C(=O)c1ccco1)c1ccccc1 (centres undefined) | 39.6 | 51.5 |  |  | 
12 | O=C1c2ccccc2C(=O)N1CCOC(=S)N(C(=O)c1cccs1)c1ccc(Cl)cc1 | >25000 | > 200 | 6.00 | 0.008 | 5.60
13 | CC(COc1ccccc1)OC(=S)N(C(=O)c1ccccc1)c1ccccc1 (centres undefined) | >153.8 | > 200 |  |  | 
14 | O=C1c2ccccc2C(=O)N1CCOC(=S)N(C(=O)c1cccs1)c1ccccc1Cl | 9 | > 100 |  |  | 
15 | CCCCOC(=O)N(C(=S)OC(C)COc1ccccc1)c1ccccc1 (centres undefined) | >4 | > 200 |  |  | 
16 | O=C1c2ccccc2C(=O)N1CCOC(=S)N(C(=O)c1cccs1)c1cccc(F)c1 | >9 | > 100 |  |  | 
17 | O=C(c1ccccc1)N(C(=S)OCCSc1ccccc1)c1ccccc1 |  | 44 |  |  | 
18 | COc1cccc(N(C(=O)c2cccs2)C(=S)OCCN2C(=O)c3ccccc3C2=O)c1 | >28 | > 100 |  |  | 
19 | O=C1c2ccccc2C(=O)N1CCOC(=S)N(C(=O)c1cccs1)c1cccc(C(F)(F)F)c1 | >9 | > 100 |  |  | 
20 | CCc1ccccc1N(C(=O)c1cccs1)C(=S)OCCN1C(=O)c2ccccc2C1=O | >9 | > 100 |  |  | 
21 | O=C1c2ccccc2C(=O)N1CCOC(=S)N(C(=O)c1ccc(Cl)cc1)c1ccc(Cl)cc1 | >4000 | > 100 | 4.94 | 0.02 | 
22 | CC(COc1ccccc1)OC(=S)N(C(=O)c1cccs1)c1ccc([N+](=O)[O-])cc1 (centres undefined) | 10.5 | 63 |  |  | 
23 | CC(=O)Oc1ccccc1C(=O)N(C(=S)OCCOc1ccccc1)c1ccccc1 | >21 | > 200 |  |  | 
24 | O=C(c1ccc(Cl)c([N+](=O)[O-])c1)N(C(=S)OCCOc1ccccc1)c1ccccc1 | 10.5 | 80 |  |  | 
25 | O=C1c2ccccc2C(=O)N1CCOC(=S)N(C(=O)c1ccco1)c1ccc(Cl)cc1 | 5857 | 41 | 5.77 | 0.005 | 5.64
26 | CC(=O)c1cccc(N(C(=O)c2cccs2)C(=S)OCCN2C(=O)c3ccccc3C2=O)c1 | >17 | > 100 |  |  | 
27 | CC(COc1ccccc1)OC(=S)N(C(=O)c1cccc2ccccc12)c1ccccc1 (centres undefined) | >33.3 |  |  |  | 
28 | CC(COc1ccccc1)OC(=S)N(C(=O)COc1ccccc1)c1ccccc1 (centres undefined) | 87.4 | 122 |  |  | 
29 | O=C(c1ccccc1)N(C(=S)OCCOc1ccccc1)c1ccccc1 | 15.2 | 122 |  |  | 
30 | S=C(NCCc1ccccn1)Nc1ccc(Br)cn1 [TROVIRDINE] | 3000 | 60 | 5.92 | 0.015 | 5.38
